{"source": "ChEMBL document CHEMBL3108739", "about": "“Activation and inhibition of thermosensitive TRP channels by voacangine, an alkaloid present in Voacanga africana, an African tree” (J Nat Prod, 2014)", "key": {"[1]": {"target": "T1, Transient receptor potential cation channel subfamily V member 1 (Homo sapiens, UniProt Q8NER1)", "T1 sequence (Q8NER1 whole entry)": "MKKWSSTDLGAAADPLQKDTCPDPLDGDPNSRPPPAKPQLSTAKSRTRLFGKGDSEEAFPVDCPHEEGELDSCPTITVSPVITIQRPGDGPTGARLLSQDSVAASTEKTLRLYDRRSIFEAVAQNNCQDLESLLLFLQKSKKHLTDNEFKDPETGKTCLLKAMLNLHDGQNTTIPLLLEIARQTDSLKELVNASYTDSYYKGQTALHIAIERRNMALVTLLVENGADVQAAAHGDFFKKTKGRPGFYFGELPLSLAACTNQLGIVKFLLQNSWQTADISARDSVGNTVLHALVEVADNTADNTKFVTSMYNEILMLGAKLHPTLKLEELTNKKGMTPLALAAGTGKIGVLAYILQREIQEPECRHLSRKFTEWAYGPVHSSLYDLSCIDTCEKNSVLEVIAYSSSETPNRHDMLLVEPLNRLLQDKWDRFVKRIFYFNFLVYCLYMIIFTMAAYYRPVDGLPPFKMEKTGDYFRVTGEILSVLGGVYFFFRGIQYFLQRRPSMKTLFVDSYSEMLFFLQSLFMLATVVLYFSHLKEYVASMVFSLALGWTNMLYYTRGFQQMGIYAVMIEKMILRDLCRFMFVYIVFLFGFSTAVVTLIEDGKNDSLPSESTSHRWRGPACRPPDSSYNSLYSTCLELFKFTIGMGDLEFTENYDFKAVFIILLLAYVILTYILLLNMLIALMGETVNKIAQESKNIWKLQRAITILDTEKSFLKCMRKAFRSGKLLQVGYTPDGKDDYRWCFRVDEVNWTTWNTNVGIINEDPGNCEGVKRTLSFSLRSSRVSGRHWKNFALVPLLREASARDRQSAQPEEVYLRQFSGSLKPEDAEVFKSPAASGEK", "experiment": "Competitive antagonist activity at human brain TRPV1 expressed in HEK293T cells assessed as inhibition of CAP-induced intracellular Ca2+ influx preincubated for 3 mins followed by CAP challenge by Schlid plot analysis", "format": "cell-based", "outline": "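hTRPV1-HEK293T; capsaicin curves 0.0001−10 μM with 10, 30, 50 μM compound after 3 min preincubation. Schild plots (log(dose ratio − 1) vs log antagonist), six series; slope not differing from unity taken as competitive; KB derived.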"}, "[2]": {"target": "Transient receptor potential cation channel subfamily M member 8 (Mus musculus) (UniProt Q8R4D5)", "sequence (Q8R4D5 whole entry)": "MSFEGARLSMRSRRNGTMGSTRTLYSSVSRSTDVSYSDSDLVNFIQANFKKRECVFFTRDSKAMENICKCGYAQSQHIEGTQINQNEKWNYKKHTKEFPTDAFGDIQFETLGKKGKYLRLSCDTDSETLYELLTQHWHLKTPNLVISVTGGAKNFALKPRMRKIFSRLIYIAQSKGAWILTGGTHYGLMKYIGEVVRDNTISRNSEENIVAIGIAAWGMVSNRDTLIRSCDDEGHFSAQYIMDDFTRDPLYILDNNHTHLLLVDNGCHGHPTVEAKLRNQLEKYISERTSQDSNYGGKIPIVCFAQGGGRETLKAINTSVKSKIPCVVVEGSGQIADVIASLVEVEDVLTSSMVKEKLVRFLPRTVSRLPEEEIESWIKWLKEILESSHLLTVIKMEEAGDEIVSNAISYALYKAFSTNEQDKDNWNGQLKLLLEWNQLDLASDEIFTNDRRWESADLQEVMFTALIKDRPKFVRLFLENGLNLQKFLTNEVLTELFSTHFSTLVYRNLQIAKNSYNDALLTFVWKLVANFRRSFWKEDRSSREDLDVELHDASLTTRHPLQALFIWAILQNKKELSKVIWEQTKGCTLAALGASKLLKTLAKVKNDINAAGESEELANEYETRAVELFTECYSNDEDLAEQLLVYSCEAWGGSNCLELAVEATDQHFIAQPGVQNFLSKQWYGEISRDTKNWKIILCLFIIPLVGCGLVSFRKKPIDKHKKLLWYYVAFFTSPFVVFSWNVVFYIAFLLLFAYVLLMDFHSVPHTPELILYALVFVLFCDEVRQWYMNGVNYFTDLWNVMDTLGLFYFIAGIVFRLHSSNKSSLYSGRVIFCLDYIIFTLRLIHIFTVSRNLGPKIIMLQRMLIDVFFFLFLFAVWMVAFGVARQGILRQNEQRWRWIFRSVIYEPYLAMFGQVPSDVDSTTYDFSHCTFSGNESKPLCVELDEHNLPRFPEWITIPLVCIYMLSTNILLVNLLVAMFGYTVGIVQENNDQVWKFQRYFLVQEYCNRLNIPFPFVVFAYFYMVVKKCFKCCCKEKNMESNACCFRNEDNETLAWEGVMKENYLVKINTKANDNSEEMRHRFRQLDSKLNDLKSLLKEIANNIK", "settings": "Dorsal root ganglion, HEK T-REx, 3 to 30 uM"}, "[3]": {"target": "Transient receptor potential cation channel subfamily M member 8 (Mus musculus) (UniProt Q8R4D5)", "settings": "Dorsal root ganglion, HEK T-REx, 3 to 30 uM", "remark": "listed apart in the source"}, "[4]": {"target": "Transient receptor potential cation channel subfamily M member 8 (Mus musculus) (UniProt Q8R4D5)", "experiment": "(§1) Antagonist at TRPM8 isolated from mouse dorsal root ganglion cells expressed in HEK T-REx cells assessed as inhibition of menthol-induced intracellular Ca2+ influx by fluorescence-based assay", "format": "cell-based", "outline": "(§2)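 Tetracycline-induced mTRPM8 in HEK T-REx, Fluo-4 Ca2+ at 37 °C. Antagonists (e.g. 0.01−100 μM, CNA up to 500 μM) preincubated 3 min before 10 μM menthol. IC50 from dose−inhibition curves, data as % of 10 μM menthol; n = 4−12.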"}, "[5]": {"target": "T2, Transient receptor potential cation channel subfamily M member 8 (Mus musculus, UniProt Q8R4D5)", "T2 sequence (Q8R4D5 whole entry)": "as above", "experiment": "as §1", "format": "cell-based", "outline": "as §2"}, "[6]": {"target": "T2, Transient receptor potential cation channel subfamily M member 8", "experiment": "Competitive antagonist at TRPM8 isolated from mouse dorsal root ganglion cells expressed in HEK T-REx cells assessed as inhibition of menthol-induced intracellular Ca2+ influx by Schlid plot analysis"}, "[7]": {"target": "Transient receptor potential cation channel subfamily M member 8 (Mus musculus) (UniProt Q8R4D5)", "settings": "Dorsal root ganglion, HEK T-REx, 3 to 30 uM", "remark": "listed apart in the source"}, "[8]": {"target": "Transient receptor potential cation channel subfamily A member 1 (Homo sapiens, UniProt O75762)", "sequence (O75762 whole entry)": "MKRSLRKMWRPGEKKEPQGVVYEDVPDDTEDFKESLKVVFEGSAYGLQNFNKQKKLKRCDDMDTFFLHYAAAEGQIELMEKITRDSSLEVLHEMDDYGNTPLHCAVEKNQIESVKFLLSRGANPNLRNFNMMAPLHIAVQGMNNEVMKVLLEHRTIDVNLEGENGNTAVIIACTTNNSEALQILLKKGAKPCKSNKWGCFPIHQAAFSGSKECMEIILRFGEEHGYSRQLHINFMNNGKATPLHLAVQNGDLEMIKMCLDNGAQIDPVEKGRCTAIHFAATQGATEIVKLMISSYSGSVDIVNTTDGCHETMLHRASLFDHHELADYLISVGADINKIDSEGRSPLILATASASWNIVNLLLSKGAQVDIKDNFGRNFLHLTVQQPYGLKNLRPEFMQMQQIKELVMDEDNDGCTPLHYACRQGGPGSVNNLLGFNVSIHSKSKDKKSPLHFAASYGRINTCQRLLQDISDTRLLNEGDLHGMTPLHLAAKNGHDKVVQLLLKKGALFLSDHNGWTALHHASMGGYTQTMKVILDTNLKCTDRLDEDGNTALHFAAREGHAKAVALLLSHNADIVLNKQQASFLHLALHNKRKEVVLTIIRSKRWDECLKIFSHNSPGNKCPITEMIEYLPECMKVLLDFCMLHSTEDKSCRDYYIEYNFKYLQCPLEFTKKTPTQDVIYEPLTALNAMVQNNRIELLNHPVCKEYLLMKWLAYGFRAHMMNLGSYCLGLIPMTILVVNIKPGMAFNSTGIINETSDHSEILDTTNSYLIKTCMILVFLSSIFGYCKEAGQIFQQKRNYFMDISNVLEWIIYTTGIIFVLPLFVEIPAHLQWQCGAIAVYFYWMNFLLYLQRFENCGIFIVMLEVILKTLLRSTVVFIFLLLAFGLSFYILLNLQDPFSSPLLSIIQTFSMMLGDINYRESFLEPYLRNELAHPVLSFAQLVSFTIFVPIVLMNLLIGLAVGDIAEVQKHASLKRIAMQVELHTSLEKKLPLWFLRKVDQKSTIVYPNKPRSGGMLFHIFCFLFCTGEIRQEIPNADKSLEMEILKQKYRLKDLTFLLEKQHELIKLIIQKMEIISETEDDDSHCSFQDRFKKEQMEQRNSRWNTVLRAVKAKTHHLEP", "experiment": "Agonist activity at TRPA1 isolated from human W138 cells expressed in HEK293T cells assessed as intracellular Ca2+ influx at 100 uM by Fluo-4 AM staining-based fluorescence analysis", "format": "cell-based", "outline": "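Tetracycline-induced (1 μg/mL) stable hTRPA1 in HEK T-REx cells, Fluo-4 AM loaded (3 μM, 1 h, 37 °C) in HEPES buffer pH 7.4 with probenecid; Ca2+ read at 37 °C. Compound 0.01−100 μM; HC-030031 30 μM pretreated 3 min. Responses as % of 5 μM ionomycin or of 100 μM AITC; TREx cells without TRPA1 as control; n = 4−8.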"}, "[9]": {"target": "T1, Transient receptor potential cation channel subfamily V member 1", "experiment": "Competitive antagonist activity at human brain TRPV1 expressed in HEK293T cells assessed as inhibition of CAP-induced intracellular Ca2+ influx preincubated for 3 mins followed by CAP challenge", "format": "cell-based", "settings": "HEK-293T", "outline": "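hTRPV1-HEK293T, Fluo-4 Ca2+ at 37 °C; antagonist (0.3−100 μM) preincubated 3 min then 0.01 μM capsaicin; DMSO final 0.1−1%. IC50 from dose−inhibition curves; data as % of 10 μM capsaicin.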"}, "[10]": {"target": "Transient receptor potential cation channel subfamily M member 8 (Mus musculus) (UniProt Q8R4D5)", "settings": "Dorsal root ganglion, HEK T-REx, 10 to 50 uM"}, "[11]": {"target": "T1, Transient receptor potential cation channel subfamily V member 1", "experiment": "Antagonist activity at human brain TRPV1 expressed in HEK293T cells assessed as inhibition of heat-induced intracellular Ca2+ influx measured for 42 mins by fluorescence-based assay", "format": "cell-based, HEK-293T", "outline": "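hTRPV1-HEK293T, Fluo-4 loaded; antagonist pretreated 3 min, plate heated from 40 to 45 °C, Ca2+ signal recorded 42 min. Data as % of heat response; IC50 from dose curve; n = 4−10.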"}}, "note": "Active and inactive are the calls of the source. No cut-off for these calls is given here."}
{"smiles": "CC[C@H]1C[C@@H]2CN3CCc4c([nH]c5ccc(OC)cc45)[C@](C(=O)OC)(C2)[C@H]13", "note": "[VOACANGINE]", "values": [{"measurement": "Kb", "setting": "[1]; HEK-293T", "result": 18, "unit": "µM"}, {"measurement": "Kb", "setting": "[1]; read-out: pA2 (converted)", "result": 20, "unit": "µM"}, {"measurement": "inhibition", "setting": "[2]", "result": "Active"}, {"measurement": "inhibition", "setting": "[3]", "result": "Active"}, {"measurement": "inhibition", "setting": "[4]", "result": "Dose-dependent effect"}, {"measurement": "IC50", "setting": "[5]", "result": 9, "unit": "µM"}, {"measurement": "Kb", "setting": "[6]", "result": 7.94, "unit": "µM"}, {"measurement": "inhibition", "setting": "[7]", "result": "inactive"}, {"measurement": "Activity", "setting": "[8]", "result": "Active"}, {"measurement": "inhibition", "setting": "[9]", "result": "Active"}, {"measurement": "inhibition", "setting": "[10]", "result": "Active"}, {"measurement": "IC50", "setting": "[11]", "result": 24, "unit": "µM"}, {"measurement": "inhibition", "setting": "[11]; HEK-293T", "result": "Dose-dependent effect"}]}
